# Results: ChEMBL document CHEMBL1134692, “QSAR study on the contribution of log P and E(s) to the in vitro antiprotozoal activity of glutathione derivatives” (J Med Chem, 2001)
# Assays:
# [1] = Partition coefficient (logP); format: physicochemical; settings: octanol/water
# [2] = Evaluated for its inhibitory activity against KB cells; format: functional; settings: Homo sapiens, read-out: ED50 (the source's name)
# Summary of the method: (§1)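 KB cells (human oral pharyngeal carcinoma) grown in RPMI with 10% calf foetal serum at 37 °C, 5% CO2 in humidified air. Exposed to compound for 3 days under the same conditions, then viability read by Alamar Blue assay; ED50 reported.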
# Leishmania donovani [3] = test: Inhibitory activity against Leishmania donovani; format: functional; settings: read-out: ED50 (the source's name)
# Summary of the method: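 Starch-elicited peritoneal macrophages from female CD1 mice were plated at 4 × 10^4/well in RPMI-1640 with 10% HIFCS. After 24 h they were infected at 10:1 with L. donovani amastigotes (MHOM/ET/67/L82, hamster-passaged). Drug was given as a 3-fold dilution series in quadruplicate for 5 days. Activity was scored as the percentage of macrophages cleared of amastigotes. Sodium stibogluconate control.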
# Trypanosoma cruzi [4] = test: (§2) Percent decrease in viable parasitesrelative to the control at 30 uM; format: functional
# Summary of the method: (§3)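 Single concentration of 30 μM in the intracellular amastigote macrophage assays. Inhibition is expressed as the percent decrease in viable parasites relative to untreated control.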
# Trypanosoma cruzi [5] = test: Evaluated for its inhibitory activity against Trypanosoma cruzi; format: functional; settings: read-out: ED50 (the source's name)
# Summary of the method: (§4)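 Starch-elicited female CD1 mouse peritoneal macrophages (4 × 10^4/well, RPMI-1640, 10% HIFCS) were infected after 24 h at 5:1 with T. cruzi Y trypomastigotes derived from MDCK cultures. Drug was applied as a 3-fold dilution series in quadruplicate for 3 days. Activity was the percentage of macrophages cleared of amastigotes. Nifurtimox control.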
# [6] = system: Trypanosoma brucei brucei; test: Inhibitory activity against Trypanosoma brucei; format: functional; settings: read-out: ED50 (the source's name)
# Summary of the method: (§5)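 T. b. brucei S427 bloodstream trypomastigotes kept in HMI-18 with 20% heat-inactivated FCS at 37 °C, 5% CO2. Parasites at 2 × 10^5/mL were mixed 1:1 with compound, run in triplicate as a 3-fold dilution series from 30 μM top. Incubated 3 days at 37 °C; Alamar Blue read-out on day 3 gave ED50. Pentamidine positive control.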
# [7] = Relative toxicity was evaluated as ED50 for KB cell line to that of ED50 for T.B. brucei; format: organism-based; settings: trypanosoma brucei brucei, KB cells versus Trypanosoma brucei brucei; read-out: Relative toxicity
# Summary of the method: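 Ratio of ED50 against KB cells to ED50 against T. b. brucei bloodstream forms, each from the 3-day Alamar Blue assays.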
# Trypanosoma cruzi [8] = test: (§6) Percent decrease in viable parasitesrelative to the control; format: functional; summary of the method: as §3
# Trypanosoma cruzi [9] = test: Evaluated for its inhibitory activity against Trypanosoma cruzi; NA= not active at 30 umol; format: functional, organism-based; summary of the method: as §4
# [10] = system: Trypanosoma brucei brucei; test: Compound was evaluated for its inhibitory activity against Trypanosoma brucei; NA= not active at 30 umol; format: functional, organism-based; summary of the method: as §5
# Leishmania donovani [11] = test: as §2; format: functional; summary of the method: as §3
# Leishmania donovani [12] = test: as §6; format: functional; summary of the method: as §3
# Homo sapiens = organism: Homo sapiens; test: Compound was evaluated for its inhibitory activity against KBcells; format: functional; summary of the method: as §1
Compound,logP [1],EC50 [2],EC50 (Leishmania donovani [3]),EC50 (Trypanosoma cruzi [5]),EC50 [6],inhibition at 30 µM (Trypanosoma cruzi [4]),selectivity ratio [7],Inhibition (Trypanosoma cruzi [8]),Activity against T. cruzi (Trypanosoma cruzi [9]),NA [10],inhibition at 30 µM (Leishmania donovani [11]),Inhibition (Leishmania donovani [12]),ED50 (Homo sapiens)
O=C(CCC(NC(=O)OCc1ccccc1)C(=O)OC1CCCC1)NC(CSc1ccc([N+](=O)[O-])cc1[N+](=O)[O-])C(=O)NCC(=O)OC1CCCC1 (configuration not stated),5.67,50.5 µM,29.6 µM,> 30 µM,0.18 µM,30%,280,–,–,–,–,–,–
CCCCCCOC(=O)CNC(=O)C(CSc1ccc([N+](=O)[O-])cc1[N+](=O)[O-])NC(=O)CCC(NC(=O)OCc1ccccc1)C(=O)OCCCCCC (configuration not stated),7.02,109 µM,> 30 µM,> 30 µM,5.8 µM,–,18.8,36%,–,–,–,–,–
O=C(CCC(NC(=O)OCc1ccccc1)C(=O)OCCCCCl)NC(CSc1ccc([N+](=O)[O-])cc1[N+](=O)[O-])C(=O)NCC(=O)OCCCCCl (configuration not stated),5.56,0.38 µM,> 30 µM,28 µM,3.05 µM,–,0.12,–,–,–,–,–,–
CCCCCCCCOC(=O)CNC(=O)C(CSc1ccc([N+](=O)[O-])cc1[N+](=O)[O-])NC(=O)CCC(NC(=O)OCc1ccccc1)C(=O)OCCCCCCCC (configuration not stated),8.99,95.3 µM,> 30 µM,–,–,–,–,–,not active at 30 umol,not active at 30 umol,–,11%,–
O=C(CCC(NC(=O)OCc1ccccc1)C(=O)OCCF)NC(CSc1ccc([N+](=O)[O-])cc1[N+](=O)[O-])C(=O)NCC(=O)OCCF (configuration not stated),2.97,15.2 µM,> 30 µM,> 30 µM,21.8 µM,–,0.99,8%,–,–,–,26%,–
CCCCOC(=O)C(CCC(=O)NC(CSc1ccc([N+](=O)[O-])cc1[N+](=O)[O-])C(=O)NCC(=O)O)NC(=O)OCc1ccccc1 (configuration not stated),2.8,–,> 30 µM,> 30 µM,10.3 µM,–,–,–,–,–,–,12%,–
COC(=O)CNC(=O)C(CSc1ccc([N+](=O)[O-])cc1[N+](=O)[O-])NC(=O)CCC(NC(=O)OCc1ccccc1)C(=O)O (configuration not stated),1.32,–,> 30 µM,–,–,–,–,–,–,–,–,–,–
CCCCCOC(=O)CNC(=O)C(CSc1ccc([N+](=O)[O-])cc1[N+](=O)[O-])NC(=O)CCC(NC(=O)OCc1ccccc1)C(=O)OCCCCC (configuration not stated),6.04,–,> 30 µM,6.7 µM,0.38 µM,–,789,–,–,–,–,–,> 300 µM
O=C(CCC(NC(=O)OCc1ccccc1)C(=O)OCCCCl)NC(CSc1ccc([N+](=O)[O-])cc1[N+](=O)[O-])C(=O)NCC(=O)OCCCCl (configuration not stated),4.58,0.39 µM,> 30 µM,> 30 µM,1.05 µM,–,0.8,35%,–,–,–,–,–
COCCOC(=O)CNC(=O)C(CSc1ccc([N+](=O)[O-])cc1[N+](=O)[O-])NC(=O)CCC(NC(=O)OCc1ccccc1)C(=O)OCCOC (configuration not stated),1.56,0.7 µM,20 µM,–,10 µM,–,0.07,–,–,–,–,–,–
O=C(CCC(NC(=O)OCc1ccccc1)C(=O)OCCCl)NC(CSc1ccc([N+](=O)[O-])cc1[N+](=O)[O-])C(=O)NCC(=O)OCCCl (configuration not stated),3.6,49.5 µM,9.92 µM,–,0.49 µM,–,101,–,–,–,–,–,–
O=C(CCC(NC(=O)OCc1ccccc1)C(=O)OC1CCCCC1)NC(CSc1ccc([N+](=O)[O-])cc1[N+](=O)[O-])C(=O)NCC(=O)OC1CCCCC1 (configuration not stated),6.65,51 µM,–,–,0.21 µM,–,243,–,–,–,–,–,–

# Second part, led by results:
logP [1],EC50 [2],EC50 (Leishmania donovani [3]),EC50 (Trypanosoma cruzi [5]),EC50 [6],Compound,inhibition at 30 µM (Trypanosoma cruzi [4]),selectivity ratio [7],Inhibition (Trypanosoma cruzi [8]),Activity against T. cruzi (Trypanosoma cruzi [9]),NA [10],inhibition at 30 µM (Leishmania donovani [11]),Inhibition (Leishmania donovani [12]),ED50 (Homo sapiens)
2.31,–,> 30 µM,–,–,CCCOC(=O)CNC(=O)C(CSc1ccc([N+](=O)[O-])cc1[N+](=O)[O-])NC(=O)CCC(NC(=O)OCc1ccccc1)C(=O)O (configuration not stated),–,–,–,not active at 30 umol,not active at 30 umol,–,–,–
7.71,> 300 µM,> 30 µM,–,34.8 µM,CC(C)CCC(C)OC(=O)CNC(=O)C(CSc1ccc([N+](=O)[O-])cc1[N+](=O)[O-])NC(=O)CCC(NC(=O)OCc1ccccc1)C(=O)OC(C)CCC(C)C (configuration not stated),–,> 9,–,–,–,70%,–,–
6.87,–,–,–,–,CCCC(CC)OC(=O)CNC(=O)C(CSc1ccc([N+](=O)[O-])cc1[N+](=O)[O-])NC(=O)CCC(NC(=O)OCc1ccccc1)C(=O)OC(CC)CCC (configuration not stated),–,–,–,–,–,–,–,–
1.82,–,> 30 µM,–,–,CCOC(=O)CNC(=O)C(CSc1ccc([N+](=O)[O-])cc1[N+](=O)[O-])NC(=O)CCC(NC(=O)OCc1ccccc1)C(=O)O (configuration not stated),–,–,–,–,–,–,–,–
2.23,–,–,–,–,CC(C)OC(=O)CNC(=O)C(CSc1ccc([N+](=O)[O-])cc1[N+](=O)[O-])NC(=O)CCC(NC(=O)OCc1ccccc1)C(=O)O (configuration not stated),–,–,–,not active at 30 umol,not active at 30 umol,–,–,–
2.72,–,20 µM,–,20 µM,CCC(C)OC(=O)CNC(=O)C(CSc1ccc([N+](=O)[O-])cc1[N+](=O)[O-])NC(=O)CCC(NC(=O)OCc1ccccc1)C(=O)O (configuration not stated),–,–,–,not active at 30 umol,–,–,–,–
3.93,269 µM,7.8 µM,–,20 µM,CC(C)OC(=O)CNC(=O)C(CSc1ccc([N+](=O)[O-])cc1[N+](=O)[O-])NC(=O)CCC(NC(=O)OCc1ccccc1)C(=O)OC(C)C (configuration not stated),–,13.5,–,not active at 30 umol,–,–,–,–
5.89,213 µM,> 30 µM,–,3.74 µM,CCC(CC)OC(=O)CNC(=O)C(CSc1ccc([N+](=O)[O-])cc1[N+](=O)[O-])NC(=O)CCC(NC(=O)OCc1ccccc1)C(=O)OC(CC)CC (configuration not stated),–,57,–,–,–,17%,–,–
4.91,> 300 µM,> 30 µM,–,2 µM,CCC(C)OC(=O)CNC(=O)C(CSc1ccc([N+](=O)[O-])cc1[N+](=O)[O-])NC(=O)CCC(NC(=O)OCc1ccccc1)C(=O)OC(C)CC (configuration not stated),–,150,–,–,–,36%,–,–
5.75,245 µM,13.4 µM,< 30 µM,6 µM,CC(C)C(C)OC(=O)CNC(=O)C(CSc1ccc([N+](=O)[O-])cc1[N+](=O)[O-])NC(=O)CCC(NC(=O)OCc1ccccc1)C(=O)OC(C)C(C)C (configuration not stated),64%,24,–,–,–,–,–,–
5.89,393 µM,> 30 µM,> 30 µM,3.34 µM,CCCC(C)OC(=O)CNC(=O)C(CSc1ccc([N+](=O)[O-])cc1[N+](=O)[O-])NC(=O)CCC(NC(=O)OCc1ccccc1)C(=O)OC(C)CCC (configuration not stated),17%,118,–,–,–,25%,–,–
6.87,178 µM,> 30 µM,> 30 µM,5.2 µM,CCCCC(C)OC(=O)CNC(=O)C(CSc1ccc([N+](=O)[O-])cc1[N+](=O)[O-])NC(=O)CCC(NC(=O)OCc1ccccc1)C(=O)OC(C)CCCC (configuration not stated),21%,46,–,–,–,6%,–,–
6.73,43.2 µM,> 30 µM,> 30 µM,0.25 µM,CC(C)CC(C)OC(=O)CNC(=O)C(CSc1ccc([N+](=O)[O-])cc1[N+](=O)[O-])NC(=O)CCC(NC(=O)OCc1ccccc1)C(=O)OC(C)CC(C)C (configuration not stated),31%,173,–,–,–,8%,–,–
